ChEMBL document CHEMBL3877241 (J Med Chem, 2016)
The source made the active and inactive calls. The calls are words filed in the database; no cut-off is given here.

Experiments:
[1] = molecular target: T1, Protein deacetylase HDAC6 (Homo sapiens) (UniProt Q9UBN7); test: Inhibition of HDAC6 in human MOLM14 cells assessed as increase in acetylated tubulin level at 2 times antiproliferative IC50 after 16 to 48 hrs by immunoblot method; type: cell-based; conditions: MOLM-14
T1 sequence (whole entry): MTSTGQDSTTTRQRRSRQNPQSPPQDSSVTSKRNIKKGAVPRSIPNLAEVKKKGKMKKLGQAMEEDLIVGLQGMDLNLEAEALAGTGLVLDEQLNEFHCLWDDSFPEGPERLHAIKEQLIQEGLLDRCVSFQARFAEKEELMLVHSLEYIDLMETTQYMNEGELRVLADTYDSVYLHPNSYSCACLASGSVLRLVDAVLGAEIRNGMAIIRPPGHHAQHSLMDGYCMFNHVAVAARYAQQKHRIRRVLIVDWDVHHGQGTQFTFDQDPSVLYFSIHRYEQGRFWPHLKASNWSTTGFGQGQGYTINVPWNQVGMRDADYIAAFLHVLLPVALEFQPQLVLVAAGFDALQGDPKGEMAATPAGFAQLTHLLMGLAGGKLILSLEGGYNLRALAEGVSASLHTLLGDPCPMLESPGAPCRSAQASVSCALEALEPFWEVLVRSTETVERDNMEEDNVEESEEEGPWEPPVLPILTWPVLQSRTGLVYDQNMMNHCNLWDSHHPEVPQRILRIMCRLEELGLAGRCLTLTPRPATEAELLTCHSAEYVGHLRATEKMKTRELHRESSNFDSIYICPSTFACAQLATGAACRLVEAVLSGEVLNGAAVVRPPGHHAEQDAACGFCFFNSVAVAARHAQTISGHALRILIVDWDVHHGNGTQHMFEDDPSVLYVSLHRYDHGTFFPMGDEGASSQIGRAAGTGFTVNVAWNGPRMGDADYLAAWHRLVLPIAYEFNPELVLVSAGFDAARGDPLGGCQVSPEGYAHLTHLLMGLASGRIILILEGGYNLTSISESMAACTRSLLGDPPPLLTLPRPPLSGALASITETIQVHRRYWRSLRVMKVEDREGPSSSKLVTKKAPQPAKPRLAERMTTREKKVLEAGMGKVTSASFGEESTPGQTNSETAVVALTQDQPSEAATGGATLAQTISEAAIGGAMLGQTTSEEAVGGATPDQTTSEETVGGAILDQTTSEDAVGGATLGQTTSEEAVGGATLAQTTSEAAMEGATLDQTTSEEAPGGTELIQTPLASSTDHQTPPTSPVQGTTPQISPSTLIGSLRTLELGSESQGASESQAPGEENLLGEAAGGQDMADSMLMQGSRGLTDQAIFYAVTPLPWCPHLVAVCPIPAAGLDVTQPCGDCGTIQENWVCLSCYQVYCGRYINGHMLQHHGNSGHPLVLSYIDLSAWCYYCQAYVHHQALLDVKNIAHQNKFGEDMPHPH
Method in brief: (§1)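 KMS-12-BM or MOLM-14 cells (at least 3x10^6 per condition) treated at about 2x their proliferation IC50 in a time course of 0 to 48 h. Tubastatin (15 μM, 48 h) used as HDAC6 control. Lysates immunoblotted for acetyl-α-tubulin and acetyl-H3 (Lys9/Lys14); re-probed for α-tubulin and H3.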

[2] = molecular target: Histone deacetylase 4 (Homo sapiens) (UniProt P56524); test: Inhibition of human recombinant N-terminal GST-tagged C-terminal His-tagged HDAC4 (627 to 1084 residues) expressed in insect cells at 10 uM preincubated with enzyme followed by acetyl-Lys(trifluoroacetyl)-AMC substrate addition measured after 2 hrs by fluorescence assay relative to control
Method in brief: (§2)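 HDAC enzyme in 50 mM Tris-HCl pH 8.0, 137 mM NaCl, 2.7 mM KCl, 1 mM MgCl2 was pre-incubated with compound dosed from DMSO. The reaction was started with the class IIa substrate acetyl-Lys(trifluoroacetyl)-AMC and run 2 h at 30 °C. Developer with trichostatin A stopped it, and fluorescence (Ex/Em 360/460 nm) was read at plateau. Single test concentration 10 µM.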

[3] = molecular target: Histone deacetylase 3/Nuclear receptor corepressor 2 (HDAC3/NCoR2) (Homo sapiens, UniProt O15379); test: Inhibition of full length human recombinant C-terminal His-tagged HDAC3 (1 to 428 residues)/N-terminal GST-tagged NCOR2 (395 to 489 residues) expressed in insect cells preincubated with enzyme followed by fluorogenic Arg-His-Lys-Lys(Ac)-AMC substrate addition measured after 2 hrs by fluorescence assay
[4] = molecular target: T1, Protein deacetylase HDAC6 (Homo sapiens); test: Inhibition of HDAC6 in human KMS-12-BM cells assessed as increase in acetylated tubulin level at 2 times antiproliferative IC50 up to 48 hrs by immunoblot method; type: cell-based; method in brief: as §1
[5] = molecular target: T2, Protein deacetylase HDAC6 (Homo sapiens, UniProt Q9UBN7); test: Inhibition of full length human recombinant N-terminal GST-tagged HDAC6 (1 to 1215 residues) expressed in sf9 cells preincubated with enzyme followed by fluorogenic Arg-His-Lys-Lys(Ac)-AMC substrate addition measured after 2 hrs by fluorescence assay
T2 sequence (Q9UBN7 whole entry): T1 sequence (whole entry)

HEL 92.1.7 = test: Inhibition of colony formation in HEL 92.1.7 cells harboring JAK2 V617F mutant after 14 to 16 days; type: functional, cell-based; conditions: Homo sapiens
Method in brief: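 HEL cells (200 cells/mL) mixed into methylcellulose semi-solid medium with inhibitor at various concentrations. Incubated 14-16 days, then colonies counted. Data given as mean ± SEM.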

[6] = molecular target: Mast/stem cell growth factor receptor Kit (Homo sapiens, UniProt P10721); test: Inhibition of human KIT (I571 to D952 residues) expressed in bacterial expression system by KINOMEScan assay
MOLM-14 [7] = test: Induction of apoptosis in human MOLM14 cells assessed as live cells at 1.5 uM after 48 hrs by Annexin-V FITC/propidium iodide staining based flow cytometry (reference value: 94 to 94.1%); type: functional
[8] = molecular target: Mast/stem cell growth factor receptor Kit (Homo sapiens, UniProt P10721, T670I/V559D); test: Inhibition of human KIT (Y545 to D952 residues) V559D/T670I double mutant expressed in bacterial expression system by KINOMEScan assay
MOLM-14 [9] = test: Induction of apoptosis in human MOLM14 cells assessed as live cells at 0.75 uM after 48 hrs by Annexin-V FITC/propidium iodide staining based flow cytometry (reference value: 94 to 94.1%); type: functional
Method in brief: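 MOLM-14 cells treated 48 h at the stated concentrations; doxorubicin as positive control. Stained with Annexin V-FITC and propidium iodide and analysed by flow cytometry (at least 10,000 events). Gated quadrants: Annexin V−/PI− viable, Annexin V+/PI− early apoptotic, Annexin V+/PI+ late apoptotic.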

[10] = Growth inhibition of human HL60 cells at 4 uM relative to control; type: functional; conditions: HL-60, read-out: GI
[11] = Antiproliferative activity against human MCF7 cells after 72 hrs by MTT assay; type: functional, cell-based; conditions: MCF7, 72 h
[12] = molecular target: Histone deacetylase 5 (Homo sapiens) (UniProt Q9UQL6); test: Inhibition of human recombinant C-terminal His-tagged HDAC5 (656 to 1122 residues) expressed in insect cells at 10 uM preincubated with enzyme followed by acetyl-Lys(trifluoroacetyl)-AMC substrate addition measured after 2 hrs by fluorescence assay relative to control; method in brief: as §2

Sequence of Histone deacetylase 4 (Homo sapiens) (P56524 whole entry, the tested form may be a part): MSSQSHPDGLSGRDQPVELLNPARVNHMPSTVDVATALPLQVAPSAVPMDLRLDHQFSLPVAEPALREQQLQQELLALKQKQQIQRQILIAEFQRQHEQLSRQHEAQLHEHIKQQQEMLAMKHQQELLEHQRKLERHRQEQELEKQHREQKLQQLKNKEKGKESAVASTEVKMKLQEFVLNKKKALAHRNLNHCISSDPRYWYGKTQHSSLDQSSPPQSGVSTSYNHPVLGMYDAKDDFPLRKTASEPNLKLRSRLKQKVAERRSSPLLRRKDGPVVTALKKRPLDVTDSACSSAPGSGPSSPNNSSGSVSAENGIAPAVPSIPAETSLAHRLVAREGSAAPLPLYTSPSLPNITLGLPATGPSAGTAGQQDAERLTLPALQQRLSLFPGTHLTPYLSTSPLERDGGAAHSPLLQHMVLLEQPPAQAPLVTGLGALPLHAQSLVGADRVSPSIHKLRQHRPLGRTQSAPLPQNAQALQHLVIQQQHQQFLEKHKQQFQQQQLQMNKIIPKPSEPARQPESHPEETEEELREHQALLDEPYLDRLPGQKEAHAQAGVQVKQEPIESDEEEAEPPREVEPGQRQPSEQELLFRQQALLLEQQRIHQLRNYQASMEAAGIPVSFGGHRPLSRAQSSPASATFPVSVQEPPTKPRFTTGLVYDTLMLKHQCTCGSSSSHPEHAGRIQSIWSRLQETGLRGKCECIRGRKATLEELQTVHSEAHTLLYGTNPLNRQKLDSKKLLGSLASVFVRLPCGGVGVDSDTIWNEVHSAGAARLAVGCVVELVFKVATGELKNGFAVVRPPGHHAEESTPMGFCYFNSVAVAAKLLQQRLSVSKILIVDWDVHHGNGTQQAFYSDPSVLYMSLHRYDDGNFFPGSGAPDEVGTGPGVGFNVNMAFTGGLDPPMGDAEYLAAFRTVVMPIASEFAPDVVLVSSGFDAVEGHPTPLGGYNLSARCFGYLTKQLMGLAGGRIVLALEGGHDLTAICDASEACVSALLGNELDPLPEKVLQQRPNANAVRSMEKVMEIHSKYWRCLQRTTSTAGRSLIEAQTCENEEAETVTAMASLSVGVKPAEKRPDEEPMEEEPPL
Sequence of Mast/stem cell growth factor receptor Kit (Homo sapiens, UniProt P10721, T670I/V559D) (P10721 26-976 V559D/T670I limits assumed): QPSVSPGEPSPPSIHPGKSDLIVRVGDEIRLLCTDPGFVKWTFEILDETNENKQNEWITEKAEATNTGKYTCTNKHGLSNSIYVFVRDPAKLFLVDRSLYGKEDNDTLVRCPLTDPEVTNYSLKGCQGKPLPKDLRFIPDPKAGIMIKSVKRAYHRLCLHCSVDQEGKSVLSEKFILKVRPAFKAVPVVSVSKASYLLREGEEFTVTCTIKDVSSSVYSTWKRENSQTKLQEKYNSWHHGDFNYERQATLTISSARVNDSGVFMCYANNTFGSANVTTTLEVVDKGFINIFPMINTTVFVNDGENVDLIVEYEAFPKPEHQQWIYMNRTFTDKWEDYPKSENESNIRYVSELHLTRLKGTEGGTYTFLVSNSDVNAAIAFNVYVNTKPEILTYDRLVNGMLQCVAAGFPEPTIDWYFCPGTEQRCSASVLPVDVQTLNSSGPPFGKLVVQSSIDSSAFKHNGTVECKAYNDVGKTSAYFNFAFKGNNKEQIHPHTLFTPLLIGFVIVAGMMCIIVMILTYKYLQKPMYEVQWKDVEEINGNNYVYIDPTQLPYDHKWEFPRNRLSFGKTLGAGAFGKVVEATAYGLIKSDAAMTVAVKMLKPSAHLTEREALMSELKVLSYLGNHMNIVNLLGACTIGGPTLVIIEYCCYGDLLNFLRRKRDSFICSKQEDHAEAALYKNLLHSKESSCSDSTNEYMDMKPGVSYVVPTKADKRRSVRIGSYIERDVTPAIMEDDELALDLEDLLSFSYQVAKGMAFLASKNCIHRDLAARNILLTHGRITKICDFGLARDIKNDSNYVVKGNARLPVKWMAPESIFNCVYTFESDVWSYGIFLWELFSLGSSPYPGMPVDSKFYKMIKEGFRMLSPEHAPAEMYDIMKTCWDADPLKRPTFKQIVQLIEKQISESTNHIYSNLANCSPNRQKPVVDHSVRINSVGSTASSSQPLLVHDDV
Sequence of Histone deacetylase 3/Nuclear receptor corepressor 2 (HDAC3/NCoR2) (O15379 whole entry, the tested form may be a part): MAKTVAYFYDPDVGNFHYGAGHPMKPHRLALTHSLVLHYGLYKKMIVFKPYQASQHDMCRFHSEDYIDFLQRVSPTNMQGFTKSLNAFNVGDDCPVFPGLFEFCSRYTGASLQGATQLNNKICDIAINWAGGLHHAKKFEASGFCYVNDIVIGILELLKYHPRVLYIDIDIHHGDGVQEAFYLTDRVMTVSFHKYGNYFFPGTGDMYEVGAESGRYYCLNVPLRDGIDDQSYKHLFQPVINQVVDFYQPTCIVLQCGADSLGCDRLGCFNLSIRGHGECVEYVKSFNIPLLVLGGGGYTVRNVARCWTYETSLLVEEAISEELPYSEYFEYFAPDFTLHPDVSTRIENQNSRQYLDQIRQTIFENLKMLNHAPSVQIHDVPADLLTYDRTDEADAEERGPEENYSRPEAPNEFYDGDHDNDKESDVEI
Sequence of Histone deacetylase 3/Nuclear receptor corepressor 2 (HDAC3/NCoR2) (Q9Y618 whole entry, further chain, the tested form may be a part): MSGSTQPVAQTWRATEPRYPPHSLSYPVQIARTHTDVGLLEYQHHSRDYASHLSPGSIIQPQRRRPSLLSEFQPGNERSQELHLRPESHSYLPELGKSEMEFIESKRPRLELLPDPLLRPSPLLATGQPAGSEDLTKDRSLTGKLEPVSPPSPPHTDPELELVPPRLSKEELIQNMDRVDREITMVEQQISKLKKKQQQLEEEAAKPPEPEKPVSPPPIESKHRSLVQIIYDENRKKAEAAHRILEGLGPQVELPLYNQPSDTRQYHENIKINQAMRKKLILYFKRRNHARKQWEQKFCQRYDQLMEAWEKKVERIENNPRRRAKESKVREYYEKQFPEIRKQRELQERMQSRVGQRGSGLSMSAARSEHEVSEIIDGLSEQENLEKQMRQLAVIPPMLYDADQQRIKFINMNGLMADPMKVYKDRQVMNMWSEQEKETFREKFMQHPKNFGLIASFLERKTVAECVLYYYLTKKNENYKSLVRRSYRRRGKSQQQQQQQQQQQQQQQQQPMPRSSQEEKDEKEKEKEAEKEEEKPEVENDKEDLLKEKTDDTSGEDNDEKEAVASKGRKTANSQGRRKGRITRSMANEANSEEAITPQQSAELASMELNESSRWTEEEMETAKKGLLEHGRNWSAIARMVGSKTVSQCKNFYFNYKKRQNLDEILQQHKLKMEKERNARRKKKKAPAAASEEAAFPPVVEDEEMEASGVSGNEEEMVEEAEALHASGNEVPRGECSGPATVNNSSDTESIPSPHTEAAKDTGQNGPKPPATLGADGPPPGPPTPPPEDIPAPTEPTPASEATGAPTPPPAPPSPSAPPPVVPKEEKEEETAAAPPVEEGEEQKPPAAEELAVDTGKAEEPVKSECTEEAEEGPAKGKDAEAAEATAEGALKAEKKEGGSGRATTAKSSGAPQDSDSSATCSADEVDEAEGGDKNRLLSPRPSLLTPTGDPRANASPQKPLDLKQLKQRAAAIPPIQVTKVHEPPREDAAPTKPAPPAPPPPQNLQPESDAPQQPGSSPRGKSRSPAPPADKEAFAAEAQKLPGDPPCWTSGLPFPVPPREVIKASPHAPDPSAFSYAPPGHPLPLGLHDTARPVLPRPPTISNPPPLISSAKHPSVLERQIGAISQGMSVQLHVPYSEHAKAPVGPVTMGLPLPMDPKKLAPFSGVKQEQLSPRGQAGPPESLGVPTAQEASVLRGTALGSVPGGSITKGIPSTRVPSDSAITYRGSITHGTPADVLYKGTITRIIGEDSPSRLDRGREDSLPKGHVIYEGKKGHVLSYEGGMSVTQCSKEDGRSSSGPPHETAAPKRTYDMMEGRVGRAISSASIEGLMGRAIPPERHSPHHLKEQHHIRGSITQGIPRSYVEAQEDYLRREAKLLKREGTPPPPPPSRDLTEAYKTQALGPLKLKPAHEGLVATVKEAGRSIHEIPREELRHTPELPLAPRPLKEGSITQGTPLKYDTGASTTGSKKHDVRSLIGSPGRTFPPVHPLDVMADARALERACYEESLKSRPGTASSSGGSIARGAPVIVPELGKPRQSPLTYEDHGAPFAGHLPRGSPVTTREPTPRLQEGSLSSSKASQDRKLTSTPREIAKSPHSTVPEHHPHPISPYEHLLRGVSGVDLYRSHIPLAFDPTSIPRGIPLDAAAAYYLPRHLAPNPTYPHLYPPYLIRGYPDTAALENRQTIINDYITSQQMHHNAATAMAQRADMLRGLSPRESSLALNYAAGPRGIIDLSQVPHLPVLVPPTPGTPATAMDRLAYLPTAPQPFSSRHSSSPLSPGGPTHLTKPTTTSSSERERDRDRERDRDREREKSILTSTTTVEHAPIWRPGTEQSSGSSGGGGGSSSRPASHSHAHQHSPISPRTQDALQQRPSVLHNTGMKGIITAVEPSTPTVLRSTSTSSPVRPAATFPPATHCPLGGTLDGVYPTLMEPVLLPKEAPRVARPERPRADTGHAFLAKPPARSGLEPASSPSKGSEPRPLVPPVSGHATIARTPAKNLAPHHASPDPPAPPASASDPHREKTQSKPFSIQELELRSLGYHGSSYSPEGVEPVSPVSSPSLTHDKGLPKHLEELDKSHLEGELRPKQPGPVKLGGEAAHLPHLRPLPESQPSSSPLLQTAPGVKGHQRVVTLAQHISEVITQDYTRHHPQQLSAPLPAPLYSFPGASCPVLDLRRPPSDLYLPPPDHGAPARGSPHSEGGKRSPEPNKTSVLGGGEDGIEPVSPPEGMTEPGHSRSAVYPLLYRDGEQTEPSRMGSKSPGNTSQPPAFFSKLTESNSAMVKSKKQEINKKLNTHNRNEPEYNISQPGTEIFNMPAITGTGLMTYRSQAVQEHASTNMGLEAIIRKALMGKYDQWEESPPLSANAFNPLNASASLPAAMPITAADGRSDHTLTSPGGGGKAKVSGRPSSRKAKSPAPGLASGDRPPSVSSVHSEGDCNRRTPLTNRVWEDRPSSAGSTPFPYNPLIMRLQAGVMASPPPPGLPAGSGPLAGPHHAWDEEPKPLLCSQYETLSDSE

Q: For O=C(CCCCCCOc1ccc2cc1COC/C=C/COCc1cccc(c1)-c1ccnc(n1)N2)NO, which inhibition [1] is on record?
A: Active

Q: And the inhibition [2]?
A: 8.6%

Q: What about the IC50 [3] of the same compound?
A: 2170 nM

Q: And the inhibition [4]?
A: Active

Q: And the IC50 [5]?
A: 2.1 nM

Q: And the inhibition (HEL 92.1.7)?
A: Dose-dependent effect

Q: And the IC50 [6]?
A: 1000 to 10000 nM

Q: What about the Activity (MOLM-14 [7]) of the same compound?
A: 74.1%

Q: And the IC50 [8]?
A: 1000 to 10000 nM

Q: And the Activity (MOLM-14 [9])?
A: 81.7%

Q: What about the inhibition of growth at 4 µM [10] of the same compound?
A: 47%

Q: What about the IC50 [11] of the same compound?
A: 1470 nM

Q: And the inhibition [12]?
A: 16.1%
